Source: PubChem (The Scripps Research Institute Molecular Screening Center)
This is a sample that favours compounds with a hit; in the whole collection about 1.9% have one here.
M5 PAM – human M5 muscarinic receptor positive allosteric modulators, primary screen, CHO-K1 cells, Fluo-8 calcium fluorescence. Muscarinic acetylcholine receptor M5 (Homo sapiens), P08912. CHO-K1 hM5, ACh EC20 PAM; 0% = ACh EC20, 100% = ACh EC100. activation, % at 3 µM. actives 0.3% (n = 360,000). AID 624038, 2012;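 active = activation above the run cutoff, the mean activation of all test compounds plus 3 SD, cut at about 18% in these data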
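Assay system – human M5 receptor in CHO-K1 cells · Read-out – % activation, ACh-normalized · Technique – Fluo-8 calcium fluorescence · Dosing – single-point, 3 µM nominal · Incubation – Fluo-8 loading 80 min at 37 °C plus 30 min room temperature · Repeats – singlicate, one well per test compound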
M5 antag – human M5 muscarinic receptor antagonists, primary screen, CHO cells, Fluo-8 calcium fluorescence. Muscarinic acetylcholine receptor M5 (Homo sapiens), P08912. CHO-hM5 cells, ACh EC80. inhibition, % at 3 µM. actives 0.59% (n = 360,000). AID 624040, 2012;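 active = inhibition above a per-plate cutoff, the mean of that plate's test compounds plus 3 SD, cut at about 27% in these data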;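 note: 0% = acetylcholine EC80 with DMSO and 100% = DMSO without agonist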
CHRM4 agonist – human M4 muscarinic receptor agonists, primary screen, CHO-K1 cells, Fluo-8 calcium fluorescence; CHO-K1 hM4/Gqi5; vehicle 0%, full acetylcholine response 100%; Muscarinic acetylcholine receptor M4 (Homo sapiens), P08173; activation, % at 3 µM; actives 0.14% (n = 360,000);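 active = activation above the run mean over all test wells plus 3 SD, cut at about 32% in these data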;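 note: peak over basal fluorescence ratio per well then scaled between controls; 0% = DMSO wells and 100% = acetylcholine at EC100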
Target sequence (P08173 whole entry, looked up): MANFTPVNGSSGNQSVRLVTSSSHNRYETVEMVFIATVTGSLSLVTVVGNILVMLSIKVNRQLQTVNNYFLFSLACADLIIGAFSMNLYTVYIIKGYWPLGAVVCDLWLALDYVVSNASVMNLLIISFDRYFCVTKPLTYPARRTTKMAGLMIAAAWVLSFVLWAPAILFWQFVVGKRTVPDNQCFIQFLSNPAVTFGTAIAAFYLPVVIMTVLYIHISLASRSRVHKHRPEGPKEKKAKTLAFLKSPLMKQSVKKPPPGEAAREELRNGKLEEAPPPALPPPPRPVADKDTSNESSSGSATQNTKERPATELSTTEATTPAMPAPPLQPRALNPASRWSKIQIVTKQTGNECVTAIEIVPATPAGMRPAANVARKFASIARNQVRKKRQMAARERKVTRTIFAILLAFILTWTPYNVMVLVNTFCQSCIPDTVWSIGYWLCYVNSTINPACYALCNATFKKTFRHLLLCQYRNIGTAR
CHRM4 antagonist – human M4 muscarinic receptor antagonists, primary screen, CHO cells, Fluo-8 calcium fluorescence. Muscarinic acetylcholine receptor M4 (Homo sapiens), P08173. CHO-hM4 cells, ACh EC80. inhibition, % at 3 µM. actives 0.73% (n = 360,000). AID 624125, 2012;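 active = inhibition above its plate's cutoff, the mean inhibition of sample wells plus 3 SD, cut at about 27% in these data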;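 note: 0% = acetylcholine EC80 with DMSO and 100% = DMSO without agonist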
M5 ag – human M5 muscarinic receptor agonists, primary screen, CHO-K1 cells, Fluo-8 calcium fluorescence. Muscarinic acetylcholine receptor M5 (Homo sapiens), P08912. CHO-K1 hM5 cells; 0% DMSO wells, 100% maximal acetylcholine response. activation, % at 3 µM. actives 0.19% (n = 360,000);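 active = activation above the run's mean over test compounds plus 3 SD, cut at about 23% in these data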;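 note: signal is peak over basal fluorescence ratio across the kinetic read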
CHRM4 PAM – human M4 muscarinic receptor positive allosteric modulators, primary screen, CHO-K1 cells, Fluo-8 calcium fluorescence. Muscarinic acetylcholine receptor M4 (Homo sapiens), P08173. CHO-K1 hM4/Gqi5, ACh EC20; 0% = ACh EC20, 100% = maximal ACh. activation, % at 3 µM. actives 0.4% (n = 360,000);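 active = activation above its plate's cutoff, the mean activation of sample wells plus 3 SD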
Numbers without * were called inactive.

SMILES	M5 PAM	M5 antag	CHRM4 agonist	CHRM4 antagonist	M5 ag	CHRM4 PAM
CCCCC(CC)CN=C(N)NC(N)=NCCCCCCN=C(N)NC(N)=NCC(CC)CCCC (stereo not drawn)	-18	13	40*	82*	-2	-21
COc1cccc(N2CC(C)Cn3c2nc2c3c(=O)[nH]c(=O)n2C)c1 (stereo not drawn)	-7	9	-1	-11	-4	4
Cc1c(C(=O)NCc2ccc(C(F)(F)F)cc2)sc(=O)n1Cc1cccc(F)c1	-6	32*	54*	30*	50*	-5
CCCS(=O)(=O)NC(=O)C1(C)CCN(C(=O)c2ccc(C(F)(F)F)cc2)C1 (stereo not drawn)	0	2	0	0	0	-1
O=C(Nc1cc(=O)[nH]c2ncnn12)c1ccco1	0	1	0	14	0	6
CC(=O)NC(c1cccc(F)c1)c1nc(/C=C/c2ccccc2)cs1 (stereo not drawn)	-2	-4	3	-17	-1	8
COc1cccc(C2CC(c3ccccc3)=NN2S(=O)(=O)c2ccc(C)cc2)c1OC (stereo not drawn)	27*	3	1	2	5	-6
CCOCC(=O)Nc1ccc([N+](=O)[O-])cc1OC	1	4	1	-8	-3	12
O=C(OCCOc1ccccc1F)c1cccc(S(=O)(=O)N2CCOCC2)c1	-1	12	1	-7	0	1
CCOC(=O)N1CCN(C(=O)c2ccc(CS(=O)(=O)c3ccccc3OC)o2)CC1	1	3	2	-10	-1	0
Cn1c(=O)[nH]c(=O)c2c1nc(N1CCCCC1)n2CCSc1nc2ccccc2o1	-11	10	0	81*	-1	-13
CCCCCCCNC(=O)C1(CC2CC(c3ccc(Cl)cc3)=NO2)CCNCC1 (stereo not drawn)	11	4	2	6	-6	17
Cc1nn(CC(=O)NCCN2CCCCC2C)c(=O)c2cc(-c3ccccc3)nn12 (stereo not drawn)	32*	18	2	-2	-6	-5
O=C(CCN1C(=O)NC2(CCCC2)C1=O)Nc1ccc(-c2nc3ccccc3s2)cc1	-41	26	28	27*	3	-13
CCN(CC)CCCN(C(=O)c1ccccc1C)c1nc(-c2ccc(OC)cc2)cs1	12	7	1	-4	-13	0
CC(C)Nc1nc(Nc2ccc(C(N)=O)cc2)c2sccc2n1	-5	5	7	5	1	-6
CCCN(CCC)C(=O)C1CCN(c2ccc(S(=O)(=O)N3CCOCC3)cc2[N+](=O)[O-])CC1	-6	8	5	3	-1	-4
COc1ccc(-c2ccc(SCC(=O)N3CC(=O)Nc4ccccc43)nn2)cc1	0	1	0	-3	-3	0
CCOC(=O)C1(Cc2ccc(Cl)cc2)CCN(C(C)Cc2ccc(O)c(OC)c2)CC1 (stereo not drawn)	-15	30*	12	17	5	-12
O=C(CCCc1ccccc1)NCCCN1CCOCC1	-7	5	1	9	-4	-7
O=c1[nH]c(C2CCCN(S(=O)(=O)c3ccccc3Cl)C2)nc2c1nnn2Cc1ccc2c(c1)OCCO2 (stereo not drawn)	-3	-6	3	-9	-6	-8
CC(C)n1nc(C(=O)NNC(=O)c2ccncc2)c2ccccc2c1=O	1	0	-2	-8	4	23*
OC[C@@H]1CN(Cc2ccc(F)cc2)C[C@H](n2cnc3c(Nc4ccccc4)ncnc32)O1	-9	13	16	-1	2	-13
O=C(N/N=C/c1cc([N+](=O)[O-])ccc1O)c1cccc2ccccc12	-3	0	0	-1	-3	7
CCOC(=O)Cc1csc(SCC(=O)Nc2cc(Cl)ccc2Oc2ccccc2)n1	-16	20	8	45*	-3	-10
SMILES	M5 PAM	M5 antag	CHRM4 agonist	CHRM4 antagonist	M5 ag	CHRM4 PAM
Cc1n(Cc2ccccc2)c2ccccc2[n+]1Cc1ccccc1	-11	28*	1	9	-17	-13
O=C(O)c1cccc(Nc2nc3ccccc3nc2NS(=O)(=O)c2cccs2)c1	0	-8	1	-24	-1	18*
Cc1ccccc1C(=O)NNc1ncnc2c1cnn2C	-8	17	0	13	2	-15
CN(C)CC(=O)N[C@@H]1CC[C@@H](CC(=O)NCCN2CCCCC2)O[C@@H]1CO	20*	-18	1	-9	0	3
CCC(Sc1nc2c(cnn2-c2ccc(Cl)cc2)c(=O)[nH]1)C(=O)OC (stereo not drawn)	0	3	-1	40*	-1	-12
CCc1ccccc1-n1c(SCC(=O)NC)nnc1-c1ccco1	18*	-16	1	-3	9	8
COc1ccc(Br)cc1S(=O)(=O)NNC(=O)c1c(C)nc2ccccn12	9	-3	8	-9	-2	3
O=C(NCc1ccc2c(c1)OCO2)c1cc2ccccc2o1	30*	1	0	6	-6	5
Cc1ccc(-c2nn(-c3ccccc3)cc2CN(Cc2ccccc2)C(=O)c2ccco2)o1	-13	10	10	52*	2	-27
O=C(Cn1c(=O)cnc2ccccc21)Nc1ccccc1N1CCOCC1	28*	-34	2	1	3	5
COc1cc(-c2nc3ccccn3c2NCC2CCCO2)ccc1O (stereo not drawn)	-20	13	16	14	6	-19
Cc1cccc2sc(N(CCCN(C)C)C(=O)c3ccc(Cl)s3)nc12	-35	12	8	24	-17	-49
CC1=C(C)CC(C(=O)NC2CCCC2)C(C(=O)O)C1 (stereo not drawn)	5	2	1	2	-2	8
CCOC(=O)CSC(=S)NC(=O)c1ccc(OC)cc1	2	2	1	4	3	35*
COc1ccc(C2=NOC(Cn3nc(C(=O)NCC4CC4)cc3-c3ccccc3)C2)cc1 (stereo not drawn)	-37	26	23	29*	-4	-4
COCCN(CC(=O)Nc1cccc(C)c1C)C(=O)c1ccc(S(=O)(=O)N2CCOCC2)cc1	8	3	1	-4	1	6
CCOC(=O)C1(C)CCN1C(=O)c1ccco1 (stereo not drawn)	1	0	1	-7	1	5
CCC1(c2ccc(F)cc2)NC(=O)N(CC(=O)Nc2ccc(N3CCCCC3)cc2)C1=O (stereo not drawn)	6	5	21	2	27*	-3
CC(C)(CO)NS(=O)(=O)c1ccc2c(c1)C(=NO)c1cc(S(=O)(=O)NC(C)(C)CO)ccc1-2	11	-8	1	-3	0	21*
CCOc1ccccc1N(CC(=O)NCC1CCCO1)C(=O)CCC(=O)Nc1ccccn1 (stereo not drawn)	1	42*	1	-1	-2	12
